# RBBP9 inhibitor: blocks human serine hydrolase RBBP9. O75884. recombinant RBBP9, FP-Rh probe fluorescence polarization. inhibition, % at 7.94 µM. hit rate 0.2% among 220,000. AID 1515;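 active = inhibition above the campaign mean of all tested compounds plus 3 SD, cut at about 14% in these data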;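 also: plate controls were DMSO wells with RBBP9 for no effect and wells lacking RBBP9 protein for full effect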
#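 Test system – recombinant human RBBP9 · Input – RBBP9 2.5 µM in dispensing solution, pre-mixing · Medium – Tris buffer pH 8.0, NaCl, Pluronic · Schedule – preincubation 30 min plus labeling 45 min at 25 °C · Measured by – fluorescence polarization · Measure – % inhibition · Controls – DMSO and no-protein wells · Replicates – one well per compound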
# PP1 inh: counter-screen for PP5 inhibitors: inhibitors of human PP1-alpha; inhibition, % at 6.7 µM; AID 2235; P62136; hit rate 0.9% among 320,000; purified PP1alpha, OMFP fluorescence;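 active = inhibition above the mean inhibition of all tested compounds plus 3 SD, computed separately for each screening campaign, cut at about 15% in these data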
# PKD1 kinase inh: blocks activity of human protein kinase D1. hit rate 0.056% among 200,000. PKD1 kinase fluorescence polarization assay. inhibition, % (test concentration not listed); in the data active = inhibition above about 50%
# Target sequence (Q15139 whole entry, looked up): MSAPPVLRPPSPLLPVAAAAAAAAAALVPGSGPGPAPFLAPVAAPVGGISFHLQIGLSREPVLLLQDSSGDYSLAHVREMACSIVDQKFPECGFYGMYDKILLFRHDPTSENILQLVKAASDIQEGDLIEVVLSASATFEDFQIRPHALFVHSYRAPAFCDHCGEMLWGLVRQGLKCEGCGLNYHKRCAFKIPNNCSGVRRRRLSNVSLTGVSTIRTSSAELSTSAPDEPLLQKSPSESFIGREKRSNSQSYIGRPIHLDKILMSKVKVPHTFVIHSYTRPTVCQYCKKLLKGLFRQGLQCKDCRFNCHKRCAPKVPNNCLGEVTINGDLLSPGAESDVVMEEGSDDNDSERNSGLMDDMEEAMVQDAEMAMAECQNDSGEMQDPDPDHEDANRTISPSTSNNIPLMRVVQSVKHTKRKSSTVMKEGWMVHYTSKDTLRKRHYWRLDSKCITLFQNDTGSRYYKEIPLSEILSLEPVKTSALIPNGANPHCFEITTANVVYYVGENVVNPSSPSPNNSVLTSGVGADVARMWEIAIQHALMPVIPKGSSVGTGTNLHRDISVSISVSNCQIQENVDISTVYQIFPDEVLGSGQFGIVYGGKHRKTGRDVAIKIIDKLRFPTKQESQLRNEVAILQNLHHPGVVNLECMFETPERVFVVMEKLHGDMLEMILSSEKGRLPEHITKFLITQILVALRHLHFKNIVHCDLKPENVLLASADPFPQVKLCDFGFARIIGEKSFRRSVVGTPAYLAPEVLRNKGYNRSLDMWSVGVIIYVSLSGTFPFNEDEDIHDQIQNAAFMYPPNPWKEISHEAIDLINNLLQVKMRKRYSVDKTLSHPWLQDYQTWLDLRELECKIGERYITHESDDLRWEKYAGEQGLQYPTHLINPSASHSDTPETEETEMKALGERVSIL
# Hsp70 act: transcriptional activators of Hsp70; HeLa Hsp70 promoter luciferase reporter, luminescence; scaled: vehicle 0, proteasome-inhibitor control 100%; activation, % at 10 µM; hit rate 0.04% among 200,000; AID 1203;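 active = activation above the mean across all tested compounds plus 3 SD, cutoff set per campaign, cut at about 5.5% in these data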;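 also: 100% = MG132 at 30 µM as the positive control and 0% = DMSO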
# PP5 inh: inhibitors of human protein phosphatase 5 (PP5) | inhibition, % at 6.7 µM | P53041 | purified PP5c, OMFP substrate fluorescence | hit rate 0.18% among 320,000;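 active = inhibition above the campaign's mean inhibition across all tested compounds plus 3 SD, cut at about 9.5% in these data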;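 also: 0% = DMSO only and 100% = 100 µM cantharidin control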
# p97 inhibitor: blocks human p97 ATPase activity. P55072. recombinant p97 ATPase, Kinase-Glo ATP luminescence, 3 h. inhibition, % at 8 µM. hit rate 0.42% among 220,000. AID 1481; in the data active = inhibition above about 15%;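 also: 0% = DMSO vehicle and 100% = wells lacking enzyme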
# PP1 confirm: human PP1 phosphatase inhibition, confirmation; shares compounds with PP1 inh; purified PP1alpha, OMFP substrate fluorescence; AID 2358; inhibition, % at 6.7 µM; hit rate 52% among 1,900;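 active = mean PP1 inhibition above a set limit taken from the earlier primary screen, cut at about 15% in these data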
# PP5 counter: counter-screen for PP1 inhibitors: human PP5 phosphatase inhibition; shares compounds with PP1 inh; purified PP5c, OMFP fluorescence; inhibition, % at 6.7 µM; hit rate 4% among 1,900; AID 2360;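 active = mean PP5 inhibition over triplicate wells above about 9.5% taken from the earlier PP1 screen, limit read from the data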
# Numbers without * were called inactive; nt = no result given. Only some compounds are listed: those with a hit (about 1.5% of all), similar ones and a draw of the others.
SMILES,RBBP9 inhibitor,PP1 inh,PKD1 kinase inh,Hsp70 act,PP5 inh,p97 inhibitor,PP1 confirm,PP5 counter
CCC[C@H](CN[C@@H](CNC)[C@H](C)CC)NCCc1cc(C(F)(F)F)cc(C(F)(F)F)c1,nt,5.8,nt,nt,1.7,nt,nt,nt
CCc1cc2c(nc1CC)CCN(CC/C(C)=N/OC[C@H]1O[C@H](c3ccccc3)C=C[C@@H]1Oc1ccc(OC)cc1)C2,-6.5,nt,-6.1,0.0,nt,-2.3,nt,nt
COc1ccc(C2C(C(=O)c3ccc(C)o3)=C(O)C(=O)N2Cc2ccco2)cc1OC (stereo unspecified),nt,0.6,nt,nt,0.8,nt,nt,nt
O=C(Cn1cc(C(=O)C(F)(F)F)c2ccccc21)N1CCOCC1,-4.0,-4.1,-8.3,-0.5,3.9,3.2,nt,nt
Cn1c(=O)c(C(=O)NNC(=O)c2ccccc2F)c(O)c2ccccc21,nt,18.4*,nt,nt,-0.6,nt,6.0,-3.8
O=C(CCNc1ccc(Cc2ccncc2)cc1)c1ccc([N+](=O)[O-])cc1,-2.4,18.5*,2.0,-0.3,-1.0,-0.7,4.9,-1.2
COc1cc(C(=O)NC2CC(C)(C)NC(C)(C)C2)cc(OC)c1OC,1.5,-0.7,7.0,-0.2,-1.7,3.0,nt,nt
O=C(COc1cccc(C(F)(F)F)c1)NCC(c1cccs1)N1CCOCC1 (stereo unspecified),nt,-1.4,nt,nt,-0.3,nt,nt,nt
COc1ccc(OCCCC(=O)Nc2nc(-c3ccccn3)cs2)cc1,-2.5,43.0*,-1.3,-0.3,5.5,-2.9,50.0*,3.2
Cc1cc(C(=O)OCC(=O)N(C)c2c(N)n(Cc3ccccc3)c(=O)[nH]c2=O)c(C)n1-c1ccccc1,nt,20.5*,nt,nt,0.2,nt,0.3,-0.7
O=C(O)COc1ccccc1/C=N/Nc1ccc(S(=O)(=O)Nc2ccc(Cl)cc2)cc1[N+](=O)[O-],1.9,18.9*,-1.5,-0.3,3.8,-0.3,14.0,-2.6
Cc1cccc(N=Nc2ccc(O)c3ncccc23)c1,-7.2,29.4*,-4.7,-0.1,1.6,0.6,29.4*,-0.7
CCOC(=O)CNC(=S)N(Cc1ccco1)Cc1ccccc1Cl,nt,0.6,nt,nt,-0.4,nt,nt,nt
Cc1nn(C)cc1CNC(=O)C1C2CCC(O2)C1C(=O)O (stereo unspecified),7.0,61.9*,-1.7,-0.3,69.7*,5.5,37.4*,40.9*
COc1cc(NC(=O)C2C3CCC(O3)C2C(=O)O)cc(OC)c1 (stereo unspecified),nt,76.1*,nt,nt,80.4*,nt,20.6*,29.6*
O=C(O)C1C2C=CC(C2)C1C(=O)Nc1cccc(Cl)c1 (stereo unspecified),nt,1.2,nt,nt,2.0,nt,nt,nt
C=Cc1c(C)c2cc3[nH]c(cc4nc(cc5nc(cc1[nH]2)C(C)=C5CCC(=O)O)C(CCC(=O)O)=C4C)c(C)c3C=C,nt,61.4*,nt,nt,5.4,nt,41.5*,4.0
CCc1cc(=O)[nH]c(SCC(=O)NCc2ccc3c(c2)OCO3)n1,nt,-3.5,nt,nt,0.3,nt,nt,nt
O=C(NN1CCOCC1)c1ccc(F)cc1,nt,20.2*,nt,nt,0.5,nt,-5.6,-5.9
CCc1c(C(=O)NCCc2cccc(C)c2)[nH]c(C)c1C(C)=O,nt,-2.2,nt,nt,-2.2,nt,nt,nt
CC(Sc1nnc(Cc2ccccc2)o1)C(=O)Nc1ccccc1[N+](=O)[O-] (stereo unspecified),nt,5.4,nt,nt,0.2,nt,nt,nt
O=C(NCCc1ccccc1)c1cc(=O)[nH]c2ccccc12,3.2,-3.4,-7.8,-0.1,9.3,1.6,nt,nt
O=C(COc1ccccc1Cl)Nc1ccc(N2CCCC2)cc1,nt,28.4*,nt,nt,3.6,nt,-1.5,-4.1
O=C(CC1CC2CCC1C2)Nc1nc(-c2ccccn2)cs1 (stereo unspecified),-4.0,39.7*,-3.5,-0.1,5.7,-3.7,40.8*,-2.8
Cc1cc(C)c(NC(=O)CSc2nc3ccc(NC(=O)CSc4nnnn4Cc4ccccc4)cc3s2)c(C)c1,-7.0,19.8*,2.1,-0.2,-1.9,2.0,30.5*,-4.9
SMILES,RBBP9 inhibitor,PP1 inh,PKD1 kinase inh,Hsp70 act,PP5 inh,p97 inhibitor,PP1 confirm,PP5 counter
COc1ccc(C(=O)NNC(=S)NC(=O)c2cccs2)cc1,nt,-0.7,nt,nt,2.0,nt,nt,nt
Cc1ccc(/C(O)=C2/C(=O)C(=O)N(CCCn3ccnc3)C2c2ccccn2)cc1 (stereo unspecified),-5.2,nt,-15.5,-0.1,nt,-1.3,nt,nt
CN(C)/C(=N\S(=O)(=O)c1ccccc1)c1ccccc1,nt,-1.1,nt,nt,1.3,nt,nt,nt
CC(C)NC(=O)c1ccc(N(Cc2ccc(Cl)cc2)S(C)(=O)=O)cc1,nt,0.1,nt,nt,-1.1,nt,nt,nt
N=C1C(c2nc3ccccc3s2)=C(O)CN1NC(=O)c1c[nH]c2ccccc12,4.6,1.6,0.3,-0.4,2.4,1.8,nt,nt
CCCn1c(N)c(C(=O)CSc2nc(C)nc3sc(C)c(C)c23)c(=O)[nH]c1=O,nt,22.3*,nt,nt,-1.6,nt,-0.6,-4.0
N#CC1=C2SC=C(c3ccc(Br)cc3)N2CCCC1=O,-11.2,2.7,-1.7,0.0,1.7,-3.0,nt,nt
O=C(COC(=O)CCC(=O)c1ccc(F)cc1)Nc1ccc2[nH]c(=O)[nH]c2c1,nt,0.2,nt,nt,-1.8,nt,nt,nt
CC(Oc1ccccc1F)C(=O)NNC(=O)c1cccc(S(=O)(=O)N2CCN(C)CC2)c1 (stereo unspecified),nt,-2.1,nt,nt,0.2,nt,nt,nt
O=C1C(=O)N(Cc2ccco2)C(c2cccc(Cl)c2)/C1=C(\O)c1ccc2c(c1)OCCO2 (stereo unspecified),1.3,19.1*,-4.1,0.0,2.5,0.8,4.7,7.1
Cc1cc(C(=O)N2CCC(Cc3ccccc3)CC2)no1,nt,-2.5,nt,nt,-0.1,nt,nt,nt
COc1ccc(S(=O)(=O)N2CCCCC2)cc1NC(=O)CCOc1cc(C)ccc1C,nt,1.9,nt,nt,2.7,nt,nt,nt
O=C1NC[C@@H](Cc2cccc3ccccc23)N(CCCCC2CCCCC2)C1=O,nt,21.1*,nt,nt,4.7,nt,2.8,2.1
CCn1cc(C(=O)O)c(=O)c2cc(F)c(N3CCN(S(=O)(=O)c4ccc(Br)cc4)CC3)cc21,-2.2,19.1*,-9.5,-0.1,-0.4,5.1,41.2*,-0.6
O=C(Nc1ccc2oc(-c3ccccc3Cl)nc2c1)c1ncn[nH]1,-10.7,18.9*,-4.8,0.8,0.6,-7.0,3.1,-5.6
O=C(O)c1ccc(S(=O)(=O)N(CCc2ccccc2)Cc2ccc(Cl)cc2)cc1,nt,22.4*,nt,nt,7.5,nt,10.7,-0.5
CCN(CCO)c1nc(SC)nc2c1sc1nc(-c3ccco3)c3c(c12)CCC3,-4.3,18.5*,8.8,0.0,1.6,10.6,27.7*,-0.5
Cc1ccc(C)c(C(C)NC(=O)C2C3CCC(O3)C2C(=O)O)c1 (stereo unspecified),-7.1,79.8*,-7.1,0.1,82.0*,-6.5,33.1*,43.3*
C/C(=N/NC(=O)c1cc2ccccc2cc1O)C1C(=O)c2ccccc2C1=O,-1.7,24.2*,4.4,-0.3,6.4,9.7,16.6*,-3.8

# High-throughput results as filed in PubChem.
